Measured values reported in PubChem BioAssay.
The source made the active and inactive calls.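 The calls were made as follows, unless noted: active = viability loss from added drug above about 55%, and viability with drug at most 40%, in both replicates (limit read from the data, passing the limit was not always enough); inconclusive = both conditions met in only one replicate; inactive = neither replicate meets both conditions.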 Peptide text beside a SMILES is read from it. * marks the point of attachment. Boc = CC(C)(C)OC(=O)*

Assays:
[1] = reducers of endogenous Her2 protein level, primary screen, SKBR3 breast tumor cells, AlphaScreen, ATP viability (AID 461;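 active = Her2 level under about 52% in both replicate screens, with viability over 70% of control, limit read from the data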;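 as to Her2 level: lower value means less Her2 protein in the cells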;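 as to viability: percent of carrier control wells set as 100% viability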); conditions: 18-24 h, measured here: SKBR3 viability, ATP luminescence, at 10 µM
[2] = target: Receptor tyrosine-protein kinase erbB-2 (Homo sapiens) (UniProt P04626); experiment: as above; conditions: 18-24 h, at 10 µM, stronger effect = lower value
Chain of Receptor tyrosine-protein kinase erbB-2 (Homo sapiens) (P04626 whole entry, looked up): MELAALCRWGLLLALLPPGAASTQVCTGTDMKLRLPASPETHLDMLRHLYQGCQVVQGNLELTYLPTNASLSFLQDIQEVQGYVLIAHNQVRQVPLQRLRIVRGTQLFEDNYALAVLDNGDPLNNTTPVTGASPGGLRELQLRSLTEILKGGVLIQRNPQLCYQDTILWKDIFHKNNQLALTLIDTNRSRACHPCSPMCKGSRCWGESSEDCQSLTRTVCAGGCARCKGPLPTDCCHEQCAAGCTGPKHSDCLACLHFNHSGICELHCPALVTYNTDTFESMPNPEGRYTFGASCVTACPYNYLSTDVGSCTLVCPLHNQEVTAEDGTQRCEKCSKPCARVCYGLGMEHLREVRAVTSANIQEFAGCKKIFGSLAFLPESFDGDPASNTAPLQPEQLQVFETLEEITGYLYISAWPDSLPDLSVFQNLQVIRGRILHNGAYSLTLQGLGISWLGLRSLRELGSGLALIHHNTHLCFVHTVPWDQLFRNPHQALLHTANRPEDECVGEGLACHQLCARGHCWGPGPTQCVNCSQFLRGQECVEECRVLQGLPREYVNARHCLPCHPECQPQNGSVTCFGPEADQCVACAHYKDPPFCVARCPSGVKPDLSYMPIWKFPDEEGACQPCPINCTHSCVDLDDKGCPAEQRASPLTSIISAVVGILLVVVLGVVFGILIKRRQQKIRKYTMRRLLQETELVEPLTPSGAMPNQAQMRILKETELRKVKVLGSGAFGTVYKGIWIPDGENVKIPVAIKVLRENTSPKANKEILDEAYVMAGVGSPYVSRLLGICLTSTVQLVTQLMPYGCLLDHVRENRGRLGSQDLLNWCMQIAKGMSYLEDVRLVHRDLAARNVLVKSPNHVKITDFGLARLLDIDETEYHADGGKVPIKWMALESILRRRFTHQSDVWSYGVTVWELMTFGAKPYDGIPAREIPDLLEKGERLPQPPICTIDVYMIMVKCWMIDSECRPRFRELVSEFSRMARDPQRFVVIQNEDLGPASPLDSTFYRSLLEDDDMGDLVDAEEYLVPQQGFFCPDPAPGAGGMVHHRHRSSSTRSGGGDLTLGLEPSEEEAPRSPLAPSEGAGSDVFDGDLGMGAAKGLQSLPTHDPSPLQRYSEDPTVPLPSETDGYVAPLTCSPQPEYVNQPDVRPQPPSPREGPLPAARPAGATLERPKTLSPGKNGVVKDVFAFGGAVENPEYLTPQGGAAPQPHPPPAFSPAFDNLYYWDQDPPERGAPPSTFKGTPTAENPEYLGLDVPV

[3] = SK-BR-3 cell growth inhibitors, pilot screen, 24 h, human (AID 572;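 active = viability at or below 10% of carrier control in both of two separate runs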;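 also: compound exposure lasted between 18 and 24 h rather than exactly 24 h; 100% = carrier-treated control wells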); conditions: SK-BR-3 viability, CellTiter-Glo luminescence, at 10 µM, stronger effect = lower value
[4] = HUVEC growth inhibition – cell-based, human, primary screen (AID 575;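 active = viability at or below 30% in both replicate assays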;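 also: 100% = median of untreated cell wells with 0.1% DMSO on each plate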); conditions: HUVEC proliferation, CellTiter-Glo luminescence, 72 h; at 10 µM; stronger effect = lower value
Outline: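 Test system – primary HUVEC, no more than 12 passages · Dosing – one dose, 10 µM final, 0.1% DMSO · Times – 72 h treatment at 37 °C · Measured by – ATP-based CellTiter-Glo luminescent read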

[5] = growth inhibitors of H69AR lung tumor, primary screen, human, duplicate replicates (AID 580;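 active = viability at or under a set limit in both replicates, limit being median viability minus 3 SD, cut at about 48% in these data, passing the limit was not always enough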;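 also: 100% = mean luminescence of untreated wells and 0% = no signal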); conditions: H69AR lung tumor cells viability, ATP luminescence, 72 h; at 10 µM; stronger effect = lower value
[6] = reversal of MRP1-mediated doxorubicin resistance, pilot screen, H69AR cells, doxorubicin co-treatment (AID 601); conditions: CellTiter-Glo, 72 h, at 10 µM; for differential viability (reversal): stronger effect = higher value
[7] = 384-well plate pilot, post-Golgi transport modulator project, inhibition of yeast transport mutant growth (AID 636; in the data active = inhibition above about 31%); conditions: absorbance 615 nm, about 18 h, stronger effect = higher value
[8] = growth suppression of yeast trafficking mutant, preliminary HTS, modulators of trafficking downstream of Golgi apparatus project, 1536-format plate, OD 615 nm (AID 637; in the data active = inhibition above about 30%); conditions: yeast transport mutant growth, absorbance 615 nm, 18 h; stronger effect = higher value
[9] = H69AR cells + 2 uM doxorubicin, measured here: viability with 2 uM doxorubicin, stronger effect = lower value
[10] = H69AR cells, compound alone cytotoxicity

Compound	viability [1]	Her2 level [2]	viability [3]	viability [4]	viability [5]	differential viability (reversal) ([6]; H69AR cells + 2 uM doxorubicin)	viability [6, 9]	viability [6, 10]	inhibition [7]	inhibition [8]
COc1ccc(CNC(=O)c2cc3c(=O)n4ccccc4nc3n(Cc3ccco3)c2=N)cc1	114%	97.5% (inactive)	114% (inactive)	105% (inactive)	110% (inactive)	33% (inactive)	76.9%	110%	-0.39% (inactive)	-5.08% (inactive)
CC(C)(C)OC(=O)N1CCCC1C(=O)NC(Cc1ccccc1)C(=O)O (stereo not drawn) (Boc-Pro-Phe-OH; configuration not given here)	116%	102% (inactive)	116% (inactive)	96.1% (inactive)	104% (inactive)	8.93% (inactive)	95.2%	104%	-4.59% (inactive)	0.48% (inactive)
CC(=O)NC1(c2nnnn2CCOC(=O)Nc2ccc(Cl)cc2)CCCCC1	112%	89% (inactive)	112% (inactive)	98.5% (inactive)	98.5% (inactive)	13% (inactive)	85.4%	98.5%	-3.29% (inactive)	8.69% (inactive)
COc1ccc(C)cc1-n1nnnc1SCC(=O)Nc1cc(C)on1	95%	85% (inactive)	95% (inactive)	78.6% (inactive)	90.6% (inactive)	4.68% (inactive)	85.9%	90.6%	-2.6% (inactive)	-0.63% (inactive)
O=C(COC(=O)c1cc(-c2ccco2)nc2ccccc12)NCc1ccc2c(c1)OCO2	97%	93% (inactive)	97% (inactive)	72.2% (inactive)	96.8% (inactive)	11.3% (inactive)	85.5%	96.8%	-5.75% (inactive)	-10.3% (inactive)
COc1cccc(OC)c1C(=O)N1CCN(S(=O)(=O)c2ccccc2)CC1	79.5%	82.5% (inactive)	79.5% (inactive)	82.9% (inactive)	97.2% (inactive)	15.2% (inactive)	82.1%	97.2%	-3.42% (inactive)	-2% (inactive)
O=C(Nc1ccc2nc(-c3cccs3)[nH]c2c1)c1ccco1	108%	98.5% (inactive)	108% (inactive)	94.2% (inactive)	75.2% (inactive)	1.25% (inactive)	74%	75.2%	0.13% (inactive)	2.95% (inactive)
CCS(=O)(=O)N1CCC(C(=O)NC2CCCCCCC2)CC1	98%	110% (inactive)	98% (inactive)	108% (inactive)	97.5% (inactive)	7.86% (inactive)	89.6%	97.5%	-0.51% (inactive)	-1.5% (inactive)
CC(O)c1nc2ccccc2n1C1CCCCC1 (stereo not given)	104%	91.5% (inactive)	104% (inactive)	124% (inactive)	97.2% (inactive)	11.3% (inactive)	85.9%	97.2%	-1.18% (inactive)	3.55% (inactive)
Cc1cc(Cl)c(S(=O)(=O)N2CCN(c3ccc(F)cc3)CC2)cc1OCC(N)=O	82.5%	100% (inactive)	82.5% (inactive)	97.1% (inactive)	80.5% (inactive)	1.14% (inactive)	79.3%	80.5%	-5.66% (inactive)	8.85% (inactive)
Cc1cc(C(F)F)n2ncc(C(=O)NC3CCCCCC3)c2n1	89.5%	86% (inactive)	89.5% (inactive)	78.1% (inactive)	89.9% (inactive)	-0.225% (inactive)	90.2%	89.9%	-4.74% (inactive)	8.69% (inactive)
CC1CN=C(N(C(=O)Nc2ccccc2)c2ccc(S(=O)(=O)N3CCOCC3)cc2)S1 (stereo not given)	95.5%	108% (inactive)	95.5% (inactive)	91.5% (inactive)	95.3% (inactive)	16.8% (inactive)	78.5%	95.3%	-0.51% (inactive)	-8.67% (inactive)
O=C1CC(N2CCOCC2)C(=O)N1c1ccc2c(c1)OCO2 (stereo not given)	102%	92.5% (inactive)	102% (inactive)	92% (inactive)	104% (inactive)	-4.17% (inactive)	108%	104%	-2.11% (inactive)	0.32% (inactive)
Cc1ccc(-c2csc3ncn(-n4c(C)ccc4C)c(=O)c23)o1	96%	114% (inactive)	96% (inactive)	88.7% (inactive)	91.3% (inactive)	10.3% (inactive)	81%	91.3%	-5.27% (inactive)	-5.57% (inactive)
CC(=O)Nc1sc2c(c1CN1CCN(c3ccccn3)CC1)CCCC2	66%	85.5% (inactive)	66% (inactive)	96% (inactive)	95.4% (inactive)	12% (inactive)	83.3%	95.4%	-2.53% (inactive)	-10.5% (inactive)
COc1c(Br)cc2c(C)c(C(=O)O)oc2c1Br	104%	102% (inactive)	104% (inactive)	84.2% (inactive)	94.2% (inactive)	4.95% (inactive)	89.3%	94.2%	1.82% (inactive)	-4.59% (inactive)
O=C(NCCC1=CCCCC1)C1CCN(C(=O)Nc2ccccc2)CC1	106%	128% (inactive)	106% (inactive)	91.3% (inactive)	101% (inactive)	5.69% (inactive)	95.7%	101%	-2.21% (inactive)	-2.33% (inactive)
c1ccc(-c2noc(C3CCCCC3)n2)nc1	91%	96.5% (inactive)	91% (inactive)	114% (inactive)	102% (inactive)	11.2% (inactive)	90.4%	102%	0.82% (inactive)	-2.7% (inactive)
COCCn1nnnc1C(c1cccs1)N1CCN(c2cc(C)ccc2C)CC1 (stereo not given)	107%	84.5% (inactive)	107% (inactive)	84.8% (inactive)	92.5% (inactive)	2.44% (inactive)	90.1%	92.5%	1.3% (inactive)	1.27% (inactive)
N#CC1=C(SCC(=O)c2cc3ccccc3oc2=O)NC(=O)C(C#N)C12CCCC2 (stereo not given)	92%	76% (inactive)	92% (inactive)	72.1% (inactive)	86.5% (inactive)	6.35% (inactive)	80.1%	86.5%	-3.2% (inactive)	0.32% (inactive)
Cc1ccc(C)c(N2CCN(C(=O)c3ccc(CS(=O)(=O)c4ccccc4C)o3)CC2)c1	82%	66.5% (inactive)	82% (inactive)	50.8% (inactive)	11.8% (active)	-39.1% (inactive)	50.9%	11.8%	-3.16% (inactive)	1.27% (inactive)
CN1C(=O)CC(C(=O)Nc2ccc(F)cc2)SC1=Nc1ccc2c(c1)OCO2 (stereo not given)	88%	73% (inactive)	88% (inactive)	95% (inactive)	82.5% (inactive)	2.84% (inactive)	79.6%	82.5%	-7.16% (inactive)	0.83% (inactive)
Cc1ccc(-n2nc(C(=O)N3CCN(C)CC3)c3c4ccccc4n(C)c3c2=O)cc1	90.5%	80% (inactive)	90.5% (inactive)	99.9% (inactive)	96.8% (inactive)	2.81% (inactive)	93.9%	96.8%	-1.97% (inactive)	-1.61% (inactive)
CCCN1CCN(CCCNC(=O)Cn2nc(-c3ccc(Cl)cc3)ccc2=O)CC1	86%	93.5% (inactive)	86% (inactive)	104% (inactive)	101% (inactive)	10.3% (inactive)	90.6%	101%	-2.76% (inactive)	2.42% (inactive)
O=C(C1CCCN(S(=O)(=O)c2cnc[nH]2)C1)N1CCN(c2ccc(Cl)cc2)CC1 (stereo not given)	85.5%	93% (inactive)	85.5% (inactive)	110% (inactive)	111% (inactive)	14.8% (inactive)	96%	111%	-0.13% (inactive)	-4.92% (inactive)
O=C(Nc1nc(-c2ccccc2)cs1)C1CCCCN1S(=O)(=O)c1ccccc1 (stereo not given)	100%	80% (inactive)	100% (inactive)	71.5% (inactive)	73.8% (inactive)	-18.2% (inactive)	92%	73.8%	-0.13% (inactive)	11.4% (inactive)
N#Cc1c(NC(=O)CSc2nnnn2C2CCCC2)sc2c1CCCC2	82.5%	85% (inactive)	82.5% (inactive)	94.6% (inactive)	69.9% (inactive)	1.64% (inactive)	68.2%	69.9%	-0.53% (inactive)	0.16% (inactive)
Cc1ccc(Cn2c(NCCc3ccccc3)nc3c2c(=O)n(C)c(=O)n3C)cc1	82.5%	75% (inactive)	82.5% (inactive)	73.5% (inactive)	91.9% (inactive)	3.77% (inactive)	88.1%	91.9%	-10% (inactive)	-2.7% (inactive)
